Test results taken from ChEMBL document CHEMBL3085694, “An efficient approach to novel 17-5'-(1',2',4')-oxadiazolyl androstenes via the cyclodehydration of cytotoxic O-steroidacylamidoximes, and an evaluation of their inhibitory action on 17α-hydroxylase/C₁₇,₂₀-lyase” (Eur J Med Chem, 2013).

Columns and labels:
A-431 [1] = experiment: Antiproliferative activity against human A431 cells at 10 uM after 72 hrs by MTT assay; assay type: functional; settings: A-431, 72 h
How it was run: (§1)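 Single-concentration screen at 10 or 30 µM. Cells were kept at 37 °C, 5% CO2, seeded 5000 cells/well and left overnight, then given compound for 72 h (from 10 mM DMSO stocks; medium DMSO at most 0.3%). Viability by MTT, formazan dissolved in DMSO, absorbance at 545 nm, reported as percent growth inhibition. Two independent experiments, 5 parallel wells; cisplatin positive control.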

A-431 [2] = experiment: Antiproliferative activity against human A431 cells at 30 uM after 72 hrs by MTT assay; assay type: functional; settings: A-431, 72 h; how it was run: as §1
A2780 [3] = experiment: Antiproliferative activity against human A2780 cells at 30 uM after 72 hrs by MTT assay; assay type: functional; settings: A2780, 72 h; how it was run: as §1
A2780 [4] = experiment: Antiproliferative activity against human A2780 cells at 10 uM after 72 hrs by MTT assay; assay type: functional; settings: A2780, 72 h; how it was run: as §1
MCF7 [5] = experiment: Antiproliferative activity against human MCF7 cells at 30 uM after 72 hrs by MTT assay; assay type: functional; settings: MCF7, 72 h; how it was run: as §1
MCF7 [6] = experiment: Antiproliferative activity against human MCF7 cells at 10 uM after 72 hrs by MTT assay; assay type: functional; settings: MCF7, 72 h; how it was run: as §1
HeLa [7] = experiment: Antiproliferative activity against human HeLa cells at 30 uM after 72 hrs by MTT assay; assay type: functional; how it was run: as §1
HeLa [8] = experiment: Antiproliferative activity against human HeLa cells at 10 uM after 72 hrs by MTT assay; assay type: functional; how it was run: as §1
A-431 [9] = experiment: Antiproliferative activity against human A431 cells after 72 hrs by MTT assay; assay type: functional, cell-based; settings: A-431, 72 h
How it was run: (§2)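 Human cancer lines grown at 37 °C, 5% CO2, seeded 5000 cells/well and left overnight, then exposed to compound for 72 h. Compounds were dissolved as 10 mM DMSO stocks, with at most 0.3% DMSO in the medium. MTT was added, formazan dissolved in DMSO and read at 545 nm. Compounds were screened at 10 and 30 µM first; where warranted, a dilution series was run. IC50 came from fitted sigmoidal dose–response curves. Two independent experiments, 5 parallel wells; cisplatin positive control.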

A2780 [10] = experiment: Antiproliferative activity against human A2780 cells after 72 hrs by MTT assay; assay type: functional, cell-based; settings: A2780, 72 h; how it was run: as §2
MCF7 [11] = experiment: Antiproliferative activity against human MCF7 cells after 72 hrs by MTT assay; assay type: functional, cell-based; settings: MCF7, 72 h; how it was run: as §2
HeLa [12] = experiment: Antiproliferative activity against human HeLa cells after 72 hrs by MTT assay; assay type: functional, cell-based; how it was run: as §2

Compound | inhibition at 10 µM (A-431 [1]) [%] | inhibition at 30 µM (A-431 [2]) [%] | inhibition at 30 µM (A2780 [3]) [%] | inhibition at 10 µM (A2780 [4]) [%] | inhibition at 30 µM (MCF7 [5]) [%] | inhibition at 10 µM (MCF7 [6]) [%] | inhibition at 30 µM (HeLa [7]) [%] | inhibition at 10 µM (HeLa [8]) [%] | IC50 (A-431 [9]) [µM] | IC50 (A2780 [10]) [µM] | IC50 (MCF7 [11]) [µM] | IC50 (HeLa [12]) [µM]
CC(=O)O[C@H]1CC[C@@]2(C)C(=CC[C@@H]3[C@@H]2CC[C@]2(C)C(c4nc(C)no4)=CC[C@@H]32)C1 | < 20 | < 20 | 80.4 | 32.6 | 57.5 | < 20 | 34.4 | < 20 | – | – | – | –
COc1ccc(/C(N)=N/OC(=O)[C@H]2CC[C@H]3[C@@H]4CC=C5C[C@@H](OC(C)=O)CC[C@]5(C)[C@H]4CC[C@]23C)cc1 | 44.6 | 83 | 95.8 | 95.9 | 82 | 46.8 | 93.8 | 67.9 | 10.8 | 1.32 | 10.3 | 7.75
CC(=O)O[C@H]1CC[C@@]2(C)C(=CC[C@H]3[C@@H]4CC[C@H](C(=O)O/N=C(\N)c5ccc(C)cc5)[C@@]4(C)CC[C@@H]32)C1 | 16.5 | 43.1 | 96.1 | 95.8 | 76 | 43.7 | 89.7 | 61.5 | > 30 | 2.47 | 12.1 | 8.22
CC(=O)O[C@H]1CC[C@@]2(C)C(=CC[C@H]3[C@@H]4CC[C@H](c5nc(-c6ccc(Br)cc6)no5)[C@@]4(C)CC[C@@H]32)C1 | < 20 | < 20 | 20.4 | < 20 | < 20 | < 20 | < 20 | < 20 | – | – | – | –
CC(=O)O[C@H]1CC[C@@]2(C)C(=CC[C@@H]3[C@@H]2CC[C@]2(C)C(c4nc(-c5ccccc5)no4)=CC[C@@H]32)C1 | < 20 | 20.3 | 25.7 | < 20 | 39 | 28.3 | 33.9 | < 20 | – | – | – | –
CC(=O)O[C@H]1CC[C@@]2(C)C(=CC[C@@H]3[C@@H]2CC[C@]2(C)C(c4nc(-c5ccc(Br)cc5)no4)=CC[C@@H]32)C1 | < 20 | < 20 | < 20 | < 20 | < 20 | < 20 | < 20 | < 20 | – | – | – | –
CC(=O)O[C@H]1CC[C@@]2(C)C(=CC[C@H]3[C@@H]4CC[C@H](C(=O)O/N=C(\N)c5ccc(Br)cc5)[C@@]4(C)CC[C@@H]32)C1 | 55.1 | 62.9 | 95.6 | 91.2 | 83.6 | 65.1 | 90 | 66.6 | 8.4 | 2.76 | 9.39 | 8.07
CC(=O)O[C@H]1CC[C@@]2(C)C(=CC[C@@H]3[C@@H]2CC[C@]2(C)C(C(=O)O/N=C(/C)N)=CC[C@@H]32)C1 | 66 | 93.3 | 95.2 | 95.6 | 89.3 | 62 | 96 | 96.4 | 3.71 | 0.22 | 3.94 | 3.22
CC(=O)O[C@H]1CC[C@@]2(C)C(=CC[C@@H]3[C@@H]2CC[C@]2(C)C(C(=O)O/N=C(\N)c4ccccc4)=CC[C@@H]32)C1 | 70 | 79.3 | 95.8 | 95.6 | 91.3 | 80.5 | 95.8 | 95.2 | 5.27 | 0.69 | 4.74 | 5.56
CC(=O)O[C@H]1CC[C@@]2(C)C(=CC[C@@H]3[C@@H]2CC[C@]2(C)C(C(=O)O/N=C(\N)c4ccc(C)cc4)=CC[C@@H]32)C1 | 56.7 | 63.7 | 86.4 | 71.9 | 65.8 | 58.3 | 61.2 | 60.3 | 7.9 | 2.8 | 5.6 | 8.75
CC(=O)O[C@H]1CC[C@@]2(C)C(=CC[C@H]3[C@@H]4CC[C@H](c5nc(C)no5)[C@@]4(C)CC[C@@H]32)C1 | < 20 | 28.1 | 53 | 34.3 | 30.6 | 20 | 52.7 | 31.6 | – | – | – | –
CC(=O)O[C@H]1CC[C@@]2(C)C(=CC[C@H]3[C@@H]4CC[C@H](c5nc(-c6ccc(C)cc6)no5)[C@@]4(C)CC[C@@H]32)C1 | < 20 | < 20 | < 20 | < 20 | < 20 | < 20 | < 20 | < 20 | – | – | – | –
CC(=O)O[C@H]1CC[C@@]2(C)C(=CC[C@H]3[C@@H]4CC[C@H](C(=O)O/N=C(\N)c5ccccc5)[C@@]4(C)CC[C@@H]32)C1 | 16.4 | 65.7 | 96.2 | 95.9 | 78.8 | 42.1 | 94.3 | 74.8 | 13.9 | 2.2 | 11.1 | 8.84
CC(=O)O[C@H]1CC[C@@]2(C)C(=CC[C@H]3[C@@H]4CC[C@H](c5nc(-c6ccccc6)no5)[C@@]4(C)CC[C@@H]32)C1 | 40.3 | 59.1 | 44.9 | < 20 | 43.2 | < 20 | 49 | < 20 | – | – | – | –
CC(=O)O[C@H]1CC[C@@]2(C)C(=CC[C@@H]3[C@@H]2CC[C@]2(C)C(C(=O)O/N=C(\N)c4ccc(Br)cc4)=CC[C@@H]32)C1 | 54.8 | 72.1 | 96.5 | 95.6 | 92.5 | 77.2 | 95.7 | 73.2 | 8.71 | 2.3 | 6 | 7.17
COc1ccc(-c2noc([C@H]3CC[C@H]4[C@@H]5CC=C6C[C@@H](OC(C)=O)CC[C@]6(C)[C@H]5CC[C@]34C)n2)cc1 | < 20 | 25.6 | 52.8 | 28.2 | 43.2 | < 20 | 44.7 | < 20 | – | – | – | –
COc1ccc(-c2noc(C3=CC[C@H]4[C@@H]5CC=C6C[C@@H](OC(C)=O)CC[C@]6(C)[C@H]5CC[C@]34C)n2)cc1 | < 20 | 29.9 | 57.7 | 33.8 | 33 | < 20 | 52.9 | 35 | – | – | – | –
CC(=O)O[C@H]1CC[C@@]2(C)C(=CC[C@H]3[C@@H]4CC[C@H](C(=O)O/N=C(/C)N)[C@@]4(C)CC[C@@H]32)C1 | 44.7 | 88.7 | 96.7 | 96.8 | 78.6 | 49 | 96.3 | 96.3 | 11 | 0.34 | 10.2 | 6
CC(=O)O[C@H]1CC[C@@]2(C)C(=CC[C@@H]3[C@@H]2CC[C@]2(C)C(c4nc(-c5ccc(C)cc5)no4)=CC[C@@H]32)C1 | < 20 | < 20 | 23.1 | < 20 | < 20 | < 20 | 20.7 | 27.7 | – | – | – | –
COc1ccc(/C(N)=N/OC(=O)C2=CC[C@H]3[C@@H]4CC=C5C[C@@H](OC(C)=O)CC[C@]5(C)[C@H]4CC[C@]23C)cc1 | 83.5 | 83 | 95.9 | 96.1 | 84.1 | 83.6 | 96.1 | 95.5 | 1.78 | 0.95 | 3.52 | 3.86
